Experimental data collected from several papers.
Compare with care: the assays were run in different laboratories.
Organism: Bacillus cereus

| SMILES | test | system | measurement | result |
| --- | --- | --- | --- | --- |
| CNC(=O)[C@@H](C)[C@H]1C(=O)/C(=C(O)/C=C/C(C)=C/[C@@H](C)[C@H]2O[C@@]3(C)O[C@H](C=C[C@@]34CO4)[C@@H]2C)C(=O)N1[C@@H]1CC[C@H](O)[C@H](C)O1 | microbial growth | – | MIC | > 100 µM |
| O=C(O)CN1C(=O)/C(=C/c2c3ccccc3c(-c3ccc(N(c4ccccc4)c4ccccc4)cc3)c3ccccc23)SC1=S | microbial killing, broth dilution | ATCC10876 | MBC | > 1000 µg/mL |
| O=C(Nc1ccc(S(=O)(=O)c2nccs2)cc1)c1cc(N=Nc2nccs2)ccc1O | microbial growth, broth dilution | – | MIC | 200 µg/mL |
| O=C(O)CN1C(=O)/C(=C/c2ccc(-c3ccc(N(c4ccccc4)c4ccccc4)cc3)c3ccccc23)NC1=S | microbial growth, broth dilution | ATCC10876 | MIC | > 1000 µg/mL |
| CC(=O)NC[C@H]1CN(c2ccc(N3CCOCC3)c(F)c2)C(=O)O1 | microbial growth, broth dilution | ATCC13061 | MIC | 1 µg/mL |
| CO[C@H]1O[C@H](COC(c2ccccc2)(c2ccccc2)c2ccccc2)[C@@H](OC(=O)c2ccc(C(C)(C)C)cc2)[C@H](OC(=O)c2ccc(C(C)(C)C)cc2)[C@H]1OC(=O)c1ccc(C(C)(C)C)cc1 | microbial growth, broth dilution | – | MIC | 0.75 µg/mL |
| Nc1ccc(-c2nc(-c3ccc(Oc4ccc(C(F)(F)F)cc4)cc3)no2)cc1 | microbial growth, broth dilution | ATCC13061 | MIC | 4 µg/mL |
| O=C(O)c1cn(C2CC2)c2cc(N3CCNCC3)c(F)cc2c1=O | microbial growth | – | MIC | 1.56 µM |
| O=C1NC(=S)S/C1=C\c1ccc(-c2ccc(N(c3ccccc3)c3ccccc3)cc2)cc1 | microbial killing, broth dilution | ATCC10876 | MBC | > 1000 µg/mL |
| CN[C@H](CC(C)C)C(=O)N[C@H]1C(=O)N[C@@H](CC(N)=O)C(=O)N[C@H]2C(=O)N[C@H]3C(=O)N[C@H](C(=O)N[C@H](C(=O)O)c4cc(O)cc(O)c4-c4cc3ccc4O)[C@H](O)c3ccc(c(Cl)c3)Oc3cc2cc(c3O[C@@H]2O[C@H](CO)[C@@H](O)[C@H](O)[C@H]2O[C@H]2C[C@](C)(N)[C@H](O)[C@H](C)O2)Oc2ccc(cc2Cl)[C@H]1O | microbial growth, broth dilution | ATCC13061 | MIC | 1 µg/mL |
